Data from ChEMBL document CHEMBL1154767, “Reversal agent and linker variants of reversed chloroquines: activities against Plasmodium falciparum” (J Med Chem, 2010).

Legend:
Plasmodium falciparum [1] = test: Antimalarial activity against chloroquine-sensitive Plasmodium falciparum D6 after 72 hrs by fluorescence based method; assay type: functional, organism-based; conditions: D6, 72 h
Procedure, shortened: (§1)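 Asynchronous parasite cultures diluted with uninfected erythrocytes in RPMI-1640 plus 0.5% Albumax II to 0.2% parasitemia, 2% hematocrit. Drugs diluted from 10 mM DMSO stock, final 0 to 10^-4 M, triplicate wells. After 72 h under standard culture conditions, read by SYBR Green I fluorescence (ex 497, em 520 nm). IC50 from nonlinear regression of fluorescence vs log[drug].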

Plasmodium falciparum [2] = test: Antimalarial activity against chloroquine-resistant Plasmodium falciparum Dd2 after 72 hrs by fluorescence based method; assay type: functional, organism-based; conditions: Dd2, 72 h; procedure, shortened: as §1
[3] = Therapeutic index, ratio of IC50 for C57B1/6J mice (Mus musculus) splenic lymphocyte to IC50 for chloroquine-sensitive Plasmodium falciparum D6; conditions: read-out: TI
[4] = Therapeutic index, ratio of IC50 for C57B1/6J mice (Mus musculus) splenic lymphocyte to IC50 for chloroquine-resistant Plasmodium falciparum Dd2; conditions: read-out: TI

Question: Which IC50 (Plasmodium falciparum [1]) does the source give for CN(CCCNc1ccnc2cc(Cl)ccc12)CCCN1c2ccccc2CCc2ccccc21 here?
Answer: 3 nM

Question: And the IC50 (Plasmodium falciparum [2])?
Answer: 5 nM

Question: With O=C(CNCCNc1ccnc2cc(Cl)ccc12)N(Cc1ccccc1)Cc1ccccc1 as the compound, how does the IC50 (Plasmodium falciparum [1]) read?
Answer: 14 nM

Question: And the IC50 (Plasmodium falciparum [2])?
Answer: 16 nM

Question: Which IC50 (Plasmodium falciparum [1]) does the source give for Clc1ccc2c(NCCNCCCN(Cc3ccccc3)Cc3ccccc3)ccnc2c1 here?
Answer: 7 nM

Question: And the IC50 (Plasmodium falciparum [2])?
Answer: 16 nM

Question: For O=C(CNCCNc1ccnc2cc(Cl)ccc12)N(c1ccccc1)c1ccccc1, which IC50 (Plasmodium falciparum [1]) is on record?
Answer: 5 nM

Question: What about the IC50 (Plasmodium falciparum [2]) of the same compound?
Answer: 13 nM

Question: And the selectivity ratio [3]?
Answer: 12000

Question: And the selectivity ratio [4]?
Answer: 4800

Question: Which IC50 (Plasmodium falciparum [1]) does the source give for O=C(CN(CCNc1ccnc2cc(Cl)ccc12)CC(=O)N(c1ccccc1)c1ccccc1)N(c1ccccc1)c1ccccc1 here?
Answer: 30 nM

Question: What about the IC50 (Plasmodium falciparum [2]) of the same compound?
Answer: 52 nM

Question: With Clc1ccc2c(NCCCNCCCCN(Cc3ccccc3)Cc3ccccc3)ccnc2c1 as the compound, how does the IC50 (Plasmodium falciparum [1]) read?
Answer: 8 nM

Question: And the IC50 (Plasmodium falciparum [2])?
Answer: 11 nM

Question: Which results are given for Clc1ccc2c(NCCN(CCN(Cc3ccccc3)Cc3ccccc3)CCN(Cc3ccccc3)Cc3ccccc3)ccnc2c1?
Answer: IC50 (Plasmodium falciparum [1]): 2 nM; IC50 (Plasmodium falciparum [2]): 5 nM

Question: For O=C(CN1CCN(c2ccnc3cc(Cl)ccc23)CC1)N(c1ccccc1)c1ccccc1, which IC50 (Plasmodium falciparum [1]) is on record?
Answer: 49 nM

Question: And the IC50 (Plasmodium falciparum [2])?
Answer: 101 nM

Question: Which results are given for Clc1ccc2c(NCCCNCCCN(Cc3ccccc3)Cc3ccccc3)ccnc2c1?
Answer: IC50 (Plasmodium falciparum [1]): 23 nM; IC50 (Plasmodium falciparum [2]): 34 nM

Question: Which IC50 (Plasmodium falciparum [1]) does the source give for Clc1ccc2c(NCCCNCCN(c3ccccc3)c3ccccc3)ccnc2c1 here?
Answer: 26 nM

Question: And the IC50 (Plasmodium falciparum [2])?
Answer: 27 nM

Question: What does the source list for Clc1ccc2c(NCCCNCCN(Cc3ccccc3)Cc3ccccc3)ccnc2c1?
Answer: IC50 (Plasmodium falciparum [1]): 2 nM; IC50 (Plasmodium falciparum [2]): 6 nM

Question: What does the source list for Clc1ccc2c(NCCNCCN(Cc3ccccc3)Cc3ccccc3)ccnc2c1?
Answer: IC50 (Plasmodium falciparum [1]): 10 nM; IC50 (Plasmodium falciparum [2]): 16 nM

Question: For Clc1ccc2c(N3CCN(CCN(Cc4ccccc4)Cc4ccccc4)CC3)ccnc2c1, which IC50 (Plasmodium falciparum [1]) is on record?
Answer: 52 nM

Question: And the IC50 (Plasmodium falciparum [2])?
Answer: 115 nM
